# DAGLB inhibitor – blocks human DAGLB lipase activity; Q8NCG7; HEK293T DAGLB membrane lysate, EnzChek fluorogenic substrate; inhibition, % at 5.17 µM; 340,000 tested, 0.059% active; in the data active = inhibition above about 34%;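 also: 0% = enzyme with vehicle and 100% = wells lacking enzyme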
# Target sequence (Q8NCG7 whole entry, looked up): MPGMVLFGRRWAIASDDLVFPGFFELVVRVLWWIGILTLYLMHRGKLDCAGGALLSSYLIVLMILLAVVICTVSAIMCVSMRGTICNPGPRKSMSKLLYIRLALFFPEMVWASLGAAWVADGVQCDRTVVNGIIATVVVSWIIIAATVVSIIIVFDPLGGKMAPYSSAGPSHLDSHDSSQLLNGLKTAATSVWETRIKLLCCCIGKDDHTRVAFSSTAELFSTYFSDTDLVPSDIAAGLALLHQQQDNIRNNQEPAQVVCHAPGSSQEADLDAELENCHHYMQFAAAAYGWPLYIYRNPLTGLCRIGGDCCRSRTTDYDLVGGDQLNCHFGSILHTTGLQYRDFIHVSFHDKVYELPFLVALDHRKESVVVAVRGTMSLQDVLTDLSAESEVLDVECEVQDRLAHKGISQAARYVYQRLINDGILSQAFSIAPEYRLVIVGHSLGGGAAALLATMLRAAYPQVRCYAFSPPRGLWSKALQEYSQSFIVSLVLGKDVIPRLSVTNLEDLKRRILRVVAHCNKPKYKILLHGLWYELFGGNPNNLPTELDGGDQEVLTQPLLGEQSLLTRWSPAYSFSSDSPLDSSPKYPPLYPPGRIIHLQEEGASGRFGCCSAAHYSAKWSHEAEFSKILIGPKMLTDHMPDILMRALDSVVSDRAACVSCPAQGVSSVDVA
# rCAG RNA binder – r(CAG) repeat RNA binding. TO-PRO-1 dye displacement fluorescence. inhibition, % at 3 µM. 370,000 tested, 1.3% active;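 active = inhibition above the plate cutoff, the mean of all test compounds on that plate plus 3 SD, cut at about 35% in these data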;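 also: 0% = DMSO alone and 100% = 100 µM mitoxantrone as full dye displacement; higher means more dye released from RNA so lower well fluorescence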
# PRMT1 FP inh – inhibitors of human PRMT1; 370,000 tested, 1.3% active; inhibition, % at 2.79 µM; recombinant PRMT1, activity-based probe fluorescence polarization; Q99873;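 active = inhibition above about 21% made by adding two undisclosed values, limit read from the data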
# HTRA1 inhibitor – HTRA1 (human) protease inhibition; 340,000 tested, 0.5% active; recombinant HTRA1, FP-rhodamine activity-based probe, fluorescence polarization; inhibition, % at 5.96 µM; Q92743; in the data active = inhibition above about 36%;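 also: 0% = enzyme with DMSO and 100% = wells lacking enzyme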
# LEDGF integ inh – blocks HIV-1 LEDGF/p75-dependent DNA integration; inhibition, % at 3.7 µM; TR-FRET IN-LEDGF/p75 DNA integration, Eu/Cy5; 370,000 tested, 0.64% active;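 active = inhibition above the screen-wide mean plus 3 SD, cut at about 13% in these data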;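 also: signal is the Cy5 over europium emission ratio at 671 and 618 nm; 0% = plate median of compound wells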
# mABHD4 FP – inhibits mouse alpha/beta hydrolase domain 4; purified mABHD4, FP-Rh probe fluorescence polarization; 370,000 tested, 0.54% active; Q8VD66; inhibition, % at 8.92 µM; AID 720543;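 active = inhibition exceeding the mean over every tested compound plus 3 SD, cut at about 30% in these data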;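 also: 0% = plate median of compound wells and 100% = S159A mutant with DMSO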
#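 Test system: mABHD4 protein | Buffer or medium: HEPES pH 7.0 buffer, 150 mM NaCl, 0.01% Pluronic F-127 | Probe or stimulus: FP-Rh fluorescent activity-based probe, added after compound pre-incubation | Timing: Pre-incubation 45 min, probe exposure 60 min, at 25 °C | Technique: Fluorescence polarization, excitation 525 nm, emission 598 nm, BODIPY TMR filters | Repeats: Single well per compound (singlicate)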
# PRMT1 confirm – confirmation of human PRMT1 inhibitors. shares compounds with PRMT1 FP inh. recombinant His-PRMT1, activity-based probe fluorescence polarization. 3,300 tested, 42% active. AID 687036. inhibition, % at 2.79 µM;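 active = mean inhibition across replicates above the hit cutoff derived for the earlier primary screen, cut at about 22% in these data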
# ABHD4 confirm – ABHD4 (mouse) inhibition, FP confirmation; shares compounds with mABHD4 FP; purified mABHD4, FP-Rh probe fluorescence polarization; inhibition, % at 8.92 µM; 1,800 tested, 55% active; AID 720658;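 active = mean inhibition across replicates above the hit cutoff set in the primary screen, cut at about 30% in these data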;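 also: 0% = wild-type ABHD4 with DMSO and 100% = catalytically dead S159A mutant with DMSO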
# IN multimer act – HIV-1 integrase multimerization activation, counter-screen; shares compounds with LEDGF integ inh; TR-FRET HIV-1 integrase multimerization, biochemical; activation, % at 7.7 µM; 2,000 tested, 17% active; AID 1053131; in the data active = activation above about 8.9%
# TR-FRET interf – TR-FRET optical interference, LEDGF/p75 integration counter-screen. shares compounds with LEDGF integ inh. TR-FRET optical interference counterscreen, HIV-1 IN multimerization. inhibition, % at 7.7 µM. 2,000 tested, under 10 active;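 active = inhibition above the mean over all tested compounds plus 3 SD, which no compound reached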;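 also: 0% = integrase with antibodies and DMSO and 100% = antibodies without integrase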
# IN-LEDGF confirm – LEDGF/p75-dependent HIV-1 integration inhibition, confirmation; shares compounds with LEDGF integ inh; inhibition, % at 3.7 µM; TR-FRET LEDGF/p75-dependent HIV-1 integration, biochemical; 2,000 tested, 36% active; in the data active = inhibition above about 14%
# Starred values were filed as active, the others as inactive; i = inactive; nt = no result given. The list is not random: actives were taken first. Their share in the collection is about 3.2%.
SMILES,DAGLB inhibitor,rCAG RNA binder,PRMT1 FP inh,HTRA1 inhibitor,LEDGF integ inh,mABHD4 FP,PRMT1 confirm,ABHD4 confirm,IN multimer act,TR-FRET interf,IN-LEDGF confirm
CCCCCCCCN1C(=O)[C@@H](CC(=O)NCCCN2CCCC2=O)C[C@@]2(C(=O)OC)C1=C[C@H](C1CCCC1)O[C@@H]2C,nt,4,-3,nt,-2,-5,nt,nt,nt,nt,nt
Cc1nc2sc(C(c3ccco3)N3CCc4ccccc4C3)c(O)n2n1 (configuration not stated),0,17,45*,1,21*,22,15,nt,0,1,11
CN1C2=N[C@@H](c3cccc(C(F)(F)F)c3)CC(=O)N2/C(=C\c2ccccc2)[C@H]1c1ccccc1,nt,nt,55*,nt,16*,17,47*,nt,20*,-99,8
COc1ccccc1N1C(=O)C(Cl)=C(Nc2ccccc2O)C1=O,0,18,40*,9,0,31*,26*,16,nt,nt,nt
CCOc1cccc(=O)c2c(C)n(-c3ccc(C(=O)O)cc3)c(C)c12,1,28,37*,8,76*,39*,12,25,3,-17,30*
COCc1cc(N2CCN(C(=O)OC(C)(C)C)C[C@H]2C)ccc1N1CC[C@H](O)C1,nt,6,61*,nt,5,38*,1,9,nt,nt,nt
COc1cccc(CNCCO)c1OCc1ccc(Cl)cc1,-2,3,5,0,0,5,nt,nt,nt,nt,nt
CC(=O)c1ccc(Sc2ccccc2N)c([N+](=O)[O-])c1,nt,2,2,nt,0,4,nt,nt,nt,nt,nt
Cc1ccc(C)n1C(CC(=O)O)c1ccc(C#N)cc1 (configuration not stated),nt,33,27*,nt,47*,28,0,nt,2,-6,13
CCOC(=O)c1c(-c2ccc(C)o2)csc1NC(=O)CN1CCC(C(N)=O)CC1,0,-1,14,-7,-4,3,nt,nt,nt,nt,nt
CC(C)OC(=O)CSc1nnc(-c2ccc(C(C)(C)C)cc2)n1N,-1,-7,53*,8,1,6,60*,nt,nt,nt,nt
COC(=O)C1(CO)NC(c2ccc(C)cc2)C2C(=O)N(c3ccccc3)C(=O)C21 (configuration not stated),-2,3,0,3,0,1,nt,nt,nt,nt,nt
Cc1ccccc1C(=O)NNc1ccc(-c2csnn2)cc1,0,-1,27*,-5,-5,2,7,nt,nt,nt,nt
CCC(=O)N1CCC(C)(C(=O)Nc2ccc3c(c2)OCO3)C1 (configuration not stated),nt,1,4,nt,2,6,nt,nt,nt,nt,nt
NC(CO)C(=O)NNCc1ccc(O)c(O)c1O (configuration not stated),0,2,30*,7,43*,37*,41*,21,nt,nt,nt
Brc1ccc(-c2noc(CCc3ccccc3)n2)cc1,-23,-1,0,-8,-3,-2,nt,nt,nt,nt,nt
COc1cc(C(=O)OCC(=O)N2CCCC2=O)cc(OC)c1C,-3,0,96*,4,-1,45*,-1,-8,nt,nt,nt
COc1ccc(/C=C2\CCc3c2nc2ccccc2c3C(=O)O)cc1OC,-4,19,79*,8,15*,12,12,nt,-1,6,22*
Cc1nnc(NC(=O)C2CC(=O)N(c3ccc4c(c3)OCCO4)C2)s1 (configuration not stated),1,0,-5,3,4,1,nt,nt,nt,nt,nt
Cc1ccccc1-c1n[nH]c(=S)n1/N=C/C=C/c1ccco1,7,26,29*,16,13,35*,20,32*,nt,nt,nt
Nc1ccc2c3c(cccc13)C(=O)N(c1ccccc1)C2=O,-201,i,174*,21,-5,38*,165*,33*,nt,nt,nt
Cc1ccc(O)c(N=Cc2sc3ccccc3c2Cl)c1,1,3,1,25,1,25,nt,nt,nt,nt,nt
O=C(Cn1c2ccccc2c2nc3n(c(=O)c21)CCS3)Nc1ccccc1,1,0,2,-6,-8,9,nt,nt,nt,nt,nt
COc1ccc(-c2cc(COc3ccccc3)on2)cc1,-29,-1,-2,-21,6,-20,nt,nt,nt,nt,nt
Cc1ccccc1C(=O)N(C)[C@H]1C[C@H]2c3[nH]c4ccccc4c3CCN2C[C@H]1[C@H](C)O,nt,4,-2,nt,5,6,nt,nt,nt,nt,nt
SMILES,DAGLB inhibitor,rCAG RNA binder,PRMT1 FP inh,HTRA1 inhibitor,LEDGF integ inh,mABHD4 FP,PRMT1 confirm,ABHD4 confirm,IN multimer act,TR-FRET interf,IN-LEDGF confirm
O=C(C=Cc1ccco1)c1ccco1,1,25,43*,9,73*,32*,11,12,2,-8,7
O=C(N/N=C/c1ccc([N+](=O)[O-])o1)c1cc2ccccc2o1,-1,17,7,28,11,29,nt,nt,nt,nt,nt
CN(C)c1ccc2nc3c(=O)[nH]c(=O)nc-3n(CC(O)C(O)C(O)CO)c2c1 (configuration not stated),-17,-224,80*,-235,1,-176,55*,nt,nt,nt,nt
CC(C)[C@H](NC(=O)OC(C)(C)C)c1nnc(S(=O)(=O)Cc2c(F)cccc2Cl)o1,-7,-9,30*,4,0,31*,21,25,nt,nt,nt
COC1=C(OC)C(=O)C(Sc2ccc3ccccc3c2)=CC1=O,-8,6,95*,6,-1,57*,94*,102*,nt,nt,nt
Nc1ccc2c(c1)C(=O)N(c1cccc3ccccc13)C2=O,1,3,0,-13,-5,5,nt,nt,nt,nt,nt
Oc1ccccc1/C=N/c1c(-c2ccco2)nc2ccccn12,1,7,27*,29,20*,52*,6,4,3,-13,4
O=C(Nc1nc(-c2ccco2)c(-c2ccco2)s1)C1CC(=O)N(c2ccc3c(c2)OCCO3)C1 (configuration not stated),6,30,38*,11,19*,-1,10,nt,13*,-64,42*
Cc1csc2c(=O)n(CCO)c(=O)[nH]c12,nt,-1,-1,nt,-3,-1,nt,nt,nt,nt,nt
